Results as given in ChEMBL document CHEMBL1212762, “In vivo activity of ceftobiprole in murine skin infections due to Staphylococcus aureus and Pseudomonas aeruginosa” (Antimicrob Agents Chemother, 2010).

Experiments:
Pseudomonas aeruginosa [1] = test: Antimicrobial activity against Pseudomonas aeruginosa OC 4354 infected in immunocompromized SKH1 mouse assessed as log change in bacterial colony forming unit at 100 mg/kg/day, sc; assay type: functional; details: route subcutaneous
Summary of the method: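 Female SKH1 hairless mice made neutropenic with ip cyclophosphamide (150 mg/kg 5 days and 100 mg/kg 1 day before infection). 0.2 ml s.c. Cytodex bead (0.1% vol/vol) inoculum in BHI: OC 4351 left flank, OC 4354 right flank. Drug s.c. at 1, 3, 25, 27 h postinfection. Killed at 48 h; skin homogenised in saline, plated on TSA 18 h 37°C; Δlog CFU/g versus inoculum. 5 mice/dose, run twice.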

Staphylococcus aureus [2] = test: Antimicrobial activity against methicillin-susceptible Staphylococcus aureus OC 4172 assessed as inhibition of growth by broth microdilution method; assay type: functional
Pseudomonas aeruginosa [3] = test: Antimicrobial activity against Pseudomonas aeruginosa OC 4354 assessed as inhibition of growth by broth microdilution method; assay type: functional
[4] = Half life in immunocompetent SKH1 mouse plasma at 12.5 mg/kg, sc; assay type: ADME, organism-based; set-up: dose 12.5 mg/kg, route subcutaneous
Summary of the method: (§1)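 Female SKH1 hairless mice, immunocompetent or cyclophosphamide-neutropenic, infected s.c. with MRSA OC 8525 or P. aeruginosa OC 4354 on the Cytodex beads (left flank), sterile beads on the right. Single dose 24 h later: s.c. at the nape, or linezolid 50 mg/kg oral. Plasma and skin (DMSO homogenate) sampled over time, HPLC with diode array.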

Zone of skin = test: fAUC (0-infinity) in immunocompetent SKH1 mouse skin at 50 mg/kg, sc; assay type: ADME, organism-based; set-up: dose 50 mg/kg, route subcutaneous; details: in vivo; summary of the method: as §1
Staphylococcus aureus [5] = test: Antimicrobial activity against methicillin-susceptible Staphylococcus aureus Smith OC 4172 infected in SKH1 mouse assessed as log change in bacterial colony forming unit per gram of skin tissue at 100 mg/kg/day, sc (reference value: 1.6 deltalog CFU); assay type: functional; details: route subcutaneous

With `Nc1nc(/C(=N/O)C(=O)N[C@@H]2C(=O)N3C(C(=O)O)=C(/C=C4\CCN([C@@H]5CCNC5)C4=O)CS[C@H]23)ns1` [CEFTOBIPROLE] the deltalog10CFU (Pseudomonas aeruginosa [1]) was -1.4, the MIC (Staphylococcus aureus [2]) was 0.25 µg/mL and the MIC (Pseudomonas aeruginosa [3]) was 4 µg/mL. It also gave a half-life [4] of 17 min, a fAUC (Zone of skin) of 668 µg·min/mL and a deltalog10CFU (Staphylococcus aureus [5]) of -1.7.
